In series [1] the test system is THLE-2 cells. The experiment in a line: Apoptosis assay. The series is classed as cell-based, human. As to conditions: THLE-2 cells on the TeamChip.
Series [2] concerns THLE-2 cells. The experiment in a line: Intracellular GSH assay on the TeamChip. It is filed as cell-based, human. The note with it: exposed to 5 μM ketoconazole, at varying concentrations of acetaminophen. In a few lines:
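THLE-2 cells in Matrigel spots on a micropillar chip, transduced with 15 MOI Ad-CYP3A4 or Ad-Null (control) for 1 d. Then exposed for 48 h to varying test compound with 5 μM CYP3A4 inhibitor. Washed twice in DPBS, stained 20 min in the dark with thiol green dye (intracellular GSH kit), chip scanned, GSH quantified; n = 3.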

In series [3] the test system is All Mix: CYP2C9, CYP2D6, CYP3A4, CYP1A2, CYP2E1, UGT1A4 (expressed). The experiment in a line: TeamChip metabolism-induced toxicity assay, All Mix. As to conditions: human. It is filed as cell-based.
For series [4], the system named is CYP2D6 (expressed drug-metabolizing enzyme). The experiment in a line: TeamChip metabolism-induced toxicity assay, CYP2D6. As to conditions: human. It is filed as cell-based.
Series [5] relates to CYP3A4 (expressed drug-metabolizing enzyme). The experiment in a line: TeamChip metabolism-induced toxicity assay, CYP3A4. It is filed as cell-based. As to conditions: human, IC50, CYP3A4, Ad-CYP3A4 15 MOI; compound 48 h; n = 4.
Series [6] has as its system UGT1A4 (expressed metabolising enzyme). The experiment in a line: TeamChip metabolism-induced toxicity assay, UGT1A4. The series is classed as cell-based. The note with it: human, IC50, UGT1A4, Ad-UGT1A4 15 MOI; compound 48 h; n = 4.
Series [7] relates to CYP1A2 (expressed drug-metabolizing enzyme). The series can be described thus: TeamChip metabolism-induced toxicity assay, CYP1A2. It is filed as cell-based. The note with it: human.
For series [8], the system named is THLE-2 cells (no enzyme, Ad-Null). The experiment in a line: TeamChip metabolism-induced toxicity assay, no enzyme control. The series is classed as cell-based. The note with it: Homo sapiens, read-out: IC50, No enzyme.
In series [9] the test system is P450 Mix: CYP2C9, CYP2D6, CYP3A4, CYP1A2, CYP2E1 (expressed). The series can be described thus: TeamChip metabolism-induced toxicity assay, P450 Mix. It is filed as cell-based. The note with it: human.
The test system of series [10] is CYP2C9 (expressed drug-metabolizing enzyme). The series can be described thus: TeamChip metabolism-induced toxicity assay, CYP2C9. It is filed as cell-based. The note with it: human.
Series [11] deals with HepaRG cells in 2D culture. The note with it: read-out: IC50, HepaRG cells in 2D culture; cited from earlier work.
Series [12] relates to CYP2E1 (expressed drug-metabolizing enzyme). The experiment in a line: TeamChip metabolism-induced toxicity assay, CYP2E1. It is filed as cell-based. The note with it: human. In a few lines:
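THLE-2 cells in Matrigel spotted onto micropillars at 4°C, held 18 h at 37°C, transduced 1 d with recombinant adenovirus carrying the enzyme gene (Ad-Null as no-enzyme control). Then exposed 2 d to test compound in BEGM. Washed twice in DPBS, Live/Dead stained 1 h in the dark, chip scanned.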

Series [13] deals with HepaRG cells in 3D culture. The note with it: read-out: IC50, HepaRG cells in 3D culture; cited from earlier work.

Like-named read-outs stand apart in the source and are kept apart here.

Turning to `COc1cccc2c1C(=O)c1c(O)c3c(c(O)c1C2=O)C[C@@](O)(C(=O)CO)C[C@@H]3O[C@H]1C[C@H](N)[C@H](O)[C@H](C)O1` [Doxorubicin, doxorubicin], the “number of apoptotic cells” value with THLE-2 cells [1] is recorded as “increased the number of apoptotic cells in a dose-dependent manner”.
For `CC(=O)N1CCN(c2ccc(OCC3COC(Cn4ccnc4)(c4ccc(Cl)cc4Cl)O3)cc2)CC1` (centres unmarked) [ketoconazole], the “intracellular GSH concentrations in CYP3A4-expressing THLE-2 cells” value in the series on THLE-2 cells [2] is reported as “unchanged”.
For the molecule `Nc1c(CC(=O)O)cccc1C(=O)c1ccc(Br)cc1` [Bromfenac, bromfenac], the IC50 at 48 h in series [3] came to […]; in series [4] it was 170 ± 39 µM; in [5], […]; in series [6], 210 ± 14 µM; in series [7], 190 ± 37 µM; in [9], 220 ± 24 µM. Also, in [10], half-maximal inhibition (IC50 at 48 h) was put at 120 ± 6 µM. In addition, the IC50 was 210 ± 17 µM in series [8] (48 h) and 190 ± 12 µM in series [8] (THLE-2, 48 h).
As for `CC(C)C(=O)Nc1ccc([N+](=O)[O-])c(C(F)(F)F)c1` [Flutamide, flutamide], the concentration for half-maximal inhibition (IC50) at 48 h in series [3] was found to be 17 ± 1.1 µM; in series [4], 27 ± 5.1 µM; in [5], […]; in [6], 38 ± 1.8 µM; in series [7], 18 ± 0.5 µM; in series [9] it was 18 ± 4.1 µM. Further, half-maximal inhibition in series [10] (IC50 at 48 h) was put at 25 ± 4.8 µM. The IC50 was 45 ± 1.6 µM in series [8] (48 h) and 37 ± 9.7 µM in series [8] (THLE-2, 48 h).
`CC(=O)Nc1ccc(O)cc1` [Acetaminophen, acetaminophen]: the IC50 at 48 h worked out at 640 ± 100 µM in series [3]; 1100 ± 71 µM in series [4]; […] in series [5]; 2100 ± 52 µM in series [6]; 820 ± 21 µM in [7]; 240 ± 74 µM in series [9]. For the same molecule, in series [10], half-maximal inhibition (IC50 at 48 h) required 930 ± 41 µM. The concentration for half-maximal inhibition (IC50) in series [11] is 26300 µM; in series [8] (48 h), 1500 ± 63 µM; in series [8] (THLE-2, 48 h) it was 1400 ± 250 µM; in [13], 2700 µM. In series [12], this molecule returned a half-inhibitory concentration (IC50) at 2 d of 180 µM.
For `CN1CCN(CCCN2c3ccccc3Sc3ccc(C(F)(F)F)cc32)CC1` [Trifluoperazine, trifluoperazine], the IC50 at 48 h in [3] was 110 ± 10 µM; in [4], 69 ± 9.3 µM; in series [5], 110 ± 7.3 µM; in [6], 100 ± 12 µM; in series [7] it was 120 ± 5.1 µM; in series [9], 53 ± 13 µM. Also, the IC50 at 48 h in series [10] stood at 75 ± 12 µM. Moreover, the 50% inhibitory concentration (IC50) in series [8] (48 h) worked out at 75 ± 11 µM; in series [8] (THLE-2, 48 h), 80 ± 9.4 µM.
As for `Cc1c(C)c2c(c(C)c1O)CCC(C)(COc1ccc(CC3SC(=O)NC3=O)cc1)O2` (centres unmarked) [Troglitazone, troglitazone], the IC50 at 48 h in [3] turned out to be 62 ± 2.9 µM; in series [4], 77 ± 4.2 µM; in series [5], […]; in [6] it was 150 ± 11 µM; in series [7], 39 ± 6.6 µM; in series [9] it was 51 ± 4.3 µM. The IC50 at 48 h in series [10] is 50 ± 4.9 µM. The concentration for half-maximal inhibition (IC50) in series [8] (48 h) was 110 ± 15 µM; in series [8] (THLE-2, 48 h), 92 ± 6.4 µM.

Values taken from paper PMC4132844 (Nature communications, 2014).
